In ChEMBL document CHEMBL1128551, “Decapeptide agonists of human C5a: the relationship between conformation and neutrophil response” (J Med Chem, 1995):
Where a SMILES comes first, the peptide text is derived from it.

Target: T1, C5a anaphylatoxin chemotactic receptor 1 (Homo sapiens, UniProt P21730)
T1 sequence (P21730 whole entry): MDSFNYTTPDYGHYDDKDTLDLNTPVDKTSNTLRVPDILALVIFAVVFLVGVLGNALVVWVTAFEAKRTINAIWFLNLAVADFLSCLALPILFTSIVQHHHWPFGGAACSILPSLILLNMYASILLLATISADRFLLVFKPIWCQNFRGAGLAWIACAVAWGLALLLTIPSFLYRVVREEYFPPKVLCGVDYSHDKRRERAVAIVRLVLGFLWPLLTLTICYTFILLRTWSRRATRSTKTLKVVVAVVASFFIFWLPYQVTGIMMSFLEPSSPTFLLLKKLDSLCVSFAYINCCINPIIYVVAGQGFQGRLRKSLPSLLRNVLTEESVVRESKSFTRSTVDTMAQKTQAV
Assay: Release of beta-glucuronidase from human polymorphonuclear leukocytes(PMN)
Type: functional
Outline: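 Human PMNs pretreated with cytochalasin B (5 μg/mL, 10 min, 37 °C). 10^6 cells incubated with stimulant 60 min at 37 °C, then centrifuged. Supernatant reacted with 0.01 M p-nitrophenyl β-D-glucuronide in 0.1 M sodium acetate pH 4 for 18 h, in triplicate. Stopped with 0.4 M glycine pH 10. EC50 from dose-response.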

Q: How did the EC50 turn out when H-YSFKDCPLGR-OH was run?
A: The EC50 was greater than 1000 µM.

Q: With `CSCC[C@H](NC(=O)[C@H](CC(=O)O)NC(=O)[C@H](CCCCN)NC(=O)[C@H](Cc1ccccc1)NC(=O)[C@H](CO)NC(=O)[C@@H](N)Cc1ccc(O)cc1)C(=O)N1CCC[C@H]1C(=O)N[C@@H](C)C(=O)NCC(=O)N[C@@H](CCCNC(=N)N)C(=O)O` as the molecule, how does the EC50 read?
A: The EC50 was 680 µM.

Q: How did the EC50 turn out when H-YSFKDMQLGR-OH was run?
A: The EC50 was 520 µM.

Q: `CC(C)C[C@H](NC(=O)[C@@H]1CCCN1C(=O)[C@H](CS)NC(=O)[C@H](CC(=O)O)NC(=O)[C@H](CCCCN)NC(=O)[C@H](Cc1ccccc1)NC(=O)[C@H](CO)NC(=O)[C@@H](N)Cc1ccc(O)cc1)C(=O)N[C@@H](CS)C(=O)N[C@@H](CCCNC(=N)N)C(=O)O` (H-YSFKDCPLCR-OH) was tested. Which EC50 did it give?
A: Its EC50 is greater than 1000 µM.

Q: How did the EC50 turn out when `CSCC[C@H](NC(=O)[C@H](CC(=O)O)NC(=O)[C@H](CCCCN)NC(=O)[C@H](Cc1ccccc1)NC(=O)[C@H](CO)NC(=O)[C@@H](N)Cc1ccc(O)cc1)C(=O)N1CCC[C@H]1C(=O)N[C@@H](CC(C)C)C(=O)NCC(=O)N[C@@H](CCCNC(=N)N)C(=O)O` was run?
A: The EC50 was 80 µM.

Q: Which EC50 does the source give for H-YSFKGMLLGR-OH here?
A: The EC50 was 70 µM.

Q: How did the EC50 turn out when `CC(C)C[C@H](NC(=O)[C@@H]1CCCN1C(=O)[C@H](C)NC(=O)[C@H](CC(=O)O)NC(=O)[C@H](CCCCN)NC(=O)[C@H](Cc1ccccc1)NC(=O)[C@H](CO)NC(=O)[C@@H](N)Cc1ccc(O)cc1)C(=O)NCC(=O)N[C@@H](CCCNC(=N)N)C(=O)O` was run?
A: The EC50 was 207 µM.

Q: With H-YSFKDMQPGR-OH as the molecule, how does the EC50 read?
A: The EC50 was 42 µM.

Q: How did the EC50 turn out when H-ISHKDMQLGR-OH was run?
A: The EC50 was 0.0123 µM.

Q: With H-YSFKGLLLGR-OH as the molecule, how does the EC50 read?
A: The EC50 was 27.7 µM.

Q: How did the EC50 turn out when `CSCC[C@H](NC(=O)[C@H](CC(=O)O)NC(=O)[C@H](CCCCN)NC(=O)[C@H](Cc1ccccc1)NC(=O)[C@H](CO)NC(=O)[C@@H](N)Cc1ccc(O)cc1)C(=O)N[C@@H](CCC(N)=O)C(=O)N[C@@H](CC(C)C)C(=O)N1CCC[C@H]1C(=O)N[C@@H](CCCNC(=N)N)C(=O)O` was run?
A: Its EC50 is greater than 1000 µM.
